Test results taken from PMC3891043 (Canadian journal of chemistry, 2011).
One block for each compound: values may come before it.

Experiments:
[1] = Laser flash photolysis / femtosecond pump-probe spectroscopy; assay type: physicochemical
Outline: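 Pump: 266 nm pulses (frequency-doubled 532 nm NOPA output from a 775 nm Ti/Sa laser), 1 μJ, <150 fs. Probe: supercontinuum from a CaF2 plate, 270–690 nm. Sample flowed through a 0.4 mm cell with a 0.2 mm spot. Probe and reference were read on photodiode arrays; cross-correlation <100 fs. Data to 50 ps were chirp-corrected, and 3–6 scans of 400 shots/point were averaged.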

[2] = cited from earlier work
[3] = Stern-Volmer quenching with sorbate; assay type: physicochemical; conditions: unbuffered 18 MΩ Ultrapure H2O; from KSV with kq assumed kdiff ~ 7.2 × 10^9 s^−1
Outline: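 pHP GABA (0.001–0.01 mol/L) was diluted with potassium sorbate quencher (0–0.1 mol/L) and photolysed under the quantum-yield conditions (Rayonet, 3000 Å, LC-MS quantitation of GABA release). KSV came from Φ0/Φ vs [Q]. Triplet lifetime was obtained from KSV, taking kq as the diffusion rate in water.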

[4] = Photolysis quantum yields; assay type: physicochemical; conditions: for Φdis, disappearance quantum yield (pHP diethyl phosphates): λ = 300 nm, 50% aq CH3CN
Outline: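 Caged compound (1–9 mmol/L) plus internal standard (caffeine or 4-acetamidophenol) in water, buffer or solvent, in a quartz tube. Irradiated in a Rayonet carousel (two 15 W, 3000 Å Hg lamps), with ferrioxalate actinometry. Aliquots taken every 30 s up to 5 min, diluted and run on C18 LC-MS (water/methanol gradient with ammonium formate/formic acid), three injections each. Quantitation used calibration curves; Φ = concentration change / photons absorbed. 1H NMR in D2O confirmed products.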

[5] = Stability to aqueous hydrolysis; assay type: physicochemical; conditions: compared with other pHP phosphates
[6] = λ = 300 nm, reported earlier, for comparison, cited from earlier work
[7] = unbuffered H2O, singlet λmax ~ 315 nm
[8] = 300 nm, pH 5.0, ammonium acetate (0.01 mol/L), buffered CH3CN–H2O
[9] = unbuffered 18 MΩ Ultrapure H2O, conversion <2%
[10] = 300 nm, pH 7.3, HEPES (0.01 mol/L) and LiClO4 (0.1 mol/L)
[11] = 300 nm, pH 8.2, HEPES (0.01 mol/L) and LiClO4 (0.1 mol/L)
[12] = unbuffered H2O with acetonitrile (5%) added to dissolve the ester
[13] = unbuffered CH3CN–H2O (1:1), conversion <2%

Compound: COC(=O)c1cc(C(=O)COC(=O)CCCN)ccc1O.O=C(O)C(F)(F)F [Compound 10, 4-(2-(4-Hydroxy-3-(methoxycarbonyl)phenyl)-2-oxoethoxy)-4-oxobutan-1-aminium-2,2,2-trifluoroacetate]
k2, rate constant for triplet decay ([1]; unbuffered H2O): 1.3 109 s^−1
k1, rate constant for triplet rise [1, 7]: 3.2 1011 s^−1

Compound: p-hydroxyphenacyl [pHP]
Triplet energy of the conjugate base ([2]; conjugate base of pHP): 61.2 kcal/mol
Triplet energy ([2]; un-ionized pHP): 71.6 kcal/mol

Φapp, quantum yield for the appearance of GABA [4, 8]: 0.14
Φapp, quantum yield for the appearance of rearranged acid [4, 8]: 0.14
Φdis, quantum yield for the disappearance of pHP GABA [4, 8]: 0.15
Φapp, quantum yield for the appearance of GABA [4, 9]: 0.15
Φapp, quantum yield for the appearance of rearranged acid [4, 9]: 0.15
Φdis, quantum yield for the disappearance of pHP GABA [4, 9]: 0.16
Compound: NCCCC(=O)OCC(=O)c1ccc(O)c(F)c1.O=C(O)C(F)(F)F [Compound 16, 4-(2-(3-Fluoro-4-hydroxyphenyl)-2-oxoethoxy)-4-oxobutan-1-aminium-2,2,2-trifluoroacetate]
τ^3, triplet lifetime [3]: 3.23 10^−9s

Φapp, quantum yield for the appearance of GABA [4, 8]: 0.20
Φapp, quantum yield for the appearance of rearranged acid [4, 8]: 0.18
Φdis, quantum yield for the disappearance of pHP GABA [4, 8]: 0.21
Φapp, quantum yield for the appearance of GABA [4, 10]: 0.20
Φapp, quantum yield for the appearance of rearranged acid [4, 10]: 0.20
Φdis, quantum yield for the disappearance of pHP GABA [4, 10]: 0.21
Φapp, quantum yield for the appearance of GABA [4, 11]: 0.09
Φapp, quantum yield for the appearance of rearranged acid [4, 11]: 0.06
Φdis, quantum yield for the disappearance of pHP GABA [4, 11]: 0.09
Φapp, quantum yield for the appearance of GABA [4, 9]: 0.19
Φapp, quantum yield for the appearance of rearranged acid [4, 9]: 0.16
Φdis, quantum yield for the disappearance of pHP GABA [4, 9]: 0.20
Compound: NCCCC(=O)OCC(=O)c1ccc(O)cc1.O=C(O)C(F)(F)F [Compound 1, 4-(2-(4-Hydroxyphenyl)-2-oxoethoxy)-4-oxobutan-1-aminium-2,2,2-trifluoroacetate]
k2, rate constant for triplet decay ([1]; unbuffered H2O): 3.0 ^c 109 s^−1
k1, rate constant for triplet rise [1, 7]: 4.4 1011 s^−1

Φapp, quantum yield for the appearance of GABA [4, 9]: 0.03
Φdis, quantum yield for the disappearance of pHP GABA [4, 9]: 0.03
Compound: COc1cc(C(=O)COC(=O)CCCN)cc(OC)c1O.O=C(O)C(F)(F)F [Compound 3, 4-(2-(4-Hydroxy-3,5-dimethoxyphenyl)-2-oxoethoxy)-4-oxobutan-1-amonium-2,2,2-trifluoroacetate]
k1, rate constant for triplet rise [1, 12]: 2.7 1011 s^−1
k2, rate constant for triplet decay [1, 12]: 2.8 ^d 109 s^−1

Φapp, quantum yield for the appearance of GABA [4, 9]: 0.06
Compound: COc1cc(C(=O)COC(=O)CCCN)ccc1O.O=C(O)C(F)(F)F [Compound 2, 4-(2-(4-Hydroxy-3-methoxyphenyl)-2-oxoethoxy)-4-oxobutan-1-amonium-2,2,2-trifluoroacetate]
k2, rate constant for triplet decay ([1]; unbuffered H2O): 1.3 109 s^−1
k1, rate constant for triplet rise [1, 7]: 2.2 1011 s^−1

Compound: CCOP(=O)(OCC)OCC(=O)c1c(OC)cc(O)cc1OC [Compound 31, Diethyl (2-(4-hydroxy-2,6-dimethoxyphenyl)-2-oxoethyl) phosphate]
Stability to aqueous hydrolysis (qualitative) [5]: less stable to aqueous hydrolysis
Φdis, disappearance quantum yield (pHP diethyl phosphates) [4]: 0.69

Φapp, quantum yield for the appearance of GABA [4, 8]: 0.13
Φapp, quantum yield for the appearance of rearranged acid [4, 8]: 0.19
Φdis, quantum yield for the disappearance of pHP GABA [4, 8]: 0.21
Φapp, quantum yield for the appearance of GABA [4, 13]: 0.35
Φapp, quantum yield for the appearance of rearranged acid [4, 13]: 0.39
Φdis, quantum yield for the disappearance of pHP GABA [4, 13]: 0.42
Compound: N#Cc1cc(C(=O)COC(=O)CCCN)ccc1O.O=C(O)C(F)(F)F [Compound 13, 4-(2-(3-Cyano-4-hydroxyphenyl)-2-oxoethoxy)-4-oxobutan-1-aminium-2,2,2-trifluoroacetate]
τ^3, triplet lifetime [3]: 40.5 10^−9s

Compound: CCOP(=O)(OCC)OCC(=O)c1ccc(O)cc1OC [Compound 30, Diethyl (2-(4-hydroxy-2-methoxyphenyl)-2-oxoethyl) phosphate]
Stability to aqueous hydrolysis (qualitative) [5]: less stable to aqueous hydrolysis
Φdis, disappearance quantum yield (pHP diethyl phosphates) [4]: 0.59

Compound: NCCCC(=O)OCC(=O)c1ccc(O)c(C(N)=O)c1.O=C(O)C(F)(F)F [Compound 11, 4-(2-(3-Carbamoyl-4-hydroxyphenyl)-2-oxoethoxy)-4-oxobutan-1-aminium-2,2,2-trifluoroacetate]
k2, rate constant for triplet decay ([1]; unbuffered H2O): 2.2 109 s^−1

Compound: CCOP(=O)(OCC)OCC(=O)c1ccc(O)cc1 [Compound 27, Diethyl (2-(4-hydroxyphenyl)-2-oxoethyl) phosphate]
Φdis, disappearance quantum yield (parent pHP diethyl phosphate) ([6]; 50% aq CH3CN): 0.40

Compound: CC(=O)c1ccc(O)cc1 [Compound 1d, p-hydroxyacetophenone, reference compound]
Reduction of pKa of the excited triplet state relative to ground-state pKa [2]: about 4.3 pKa units

Compound: CC(=O)OCC(=O)c1ccc(O)cc1 [Compound 24, 2-(4-Hydroxyphenyl)-2-oxoethyl acetate]
Φdis, disappearance quantum yield (parent pHP acetate) ([6]; 20% aq CH3CN or DMSO): 0.30

Compound: NCCCC(=O)OCC(=O)c1ccc(O)c(C(=O)O)c1.O=C(O)C(F)(F)F [Compound 9, 4-(2-(3-Carboxy-4-hydroxyphenyl)-2-oxoethoxy)-4-oxobutan-1-aminium-2,2,2-trifluoroacetate]
k2, rate constant for triplet decay ([1]; unbuffered H2O): 1.0 109 s^−1
k1, rate constant for triplet rise [1, 7]: 2.1 1011 s^−1
